Results from ChEMBL document CHEMBL1806356, “Synthesis, characterization and antimicrobial studies of some new pyrazole incorporated imidazole derivatives” (Eur J Med Chem, 2011).

Key:
[1] = test system: Staphylococcus aureus; assay: Antibacterial activity against Staphylococcus aureus assessed as zone of inhibition at 500 ug/ml after 24 hrs by agar diffusion method; format: functional; conditions: read-out: IZ
Method in brief: (§1)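 Well diffusion on Mueller-Hinton agar seeded with 24 h old bacterial cultures. Test compounds were dissolved in DMSO at 1 and 0.5 mg/mL and added to labeled wells. Plates were incubated 24 h at 37 °C. The inhibition zone around each well was measured in mm. Triplicate experiments, standard deviation calculated.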

[2] = test system: Staphylococcus aureus; assay: Antibacterial activity against Staphylococcus aureus assessed as zone of inhibition at 1000 ug/ml after 24 hrs by agar diffusion method; format: functional; conditions: read-out: IZ; method in brief: as §1
[3] = test system: Aspergillus niger; assay: Antifungal activity against Aspergillus niger at 1000 ug/ml after 72 hrs by agar diffusion method; format: functional; conditions: read-out: DIZ
Method in brief: (§2)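 Fungal spores were suspended in normal saline (one loopful in 3 mL) and lawned on agar plates. Wells were punched with a sterile cork borer and loaded with test compound in DMSO at the different concentrations. A DMSO solvent control was included. Petri dishes were prepared in triplicate and held at 25 °C for 72 h.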

[4] = test system: Clostridium perfringens; assay: Antibacterial activity against Clostridium perfringens assessed as zone of inhibition at 1000 ug/ml after 24 hrs by agar diffusion method; format: functional; conditions: read-out: IZ
Method in brief: (§3)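 Well diffusion on Mueller-Hinton agar seeded with 24 h old cultures. Compounds dissolved in DMSO at 1 and 0.5 mg/mL and added to wells punched with a sterile cork borer, with a DMSO-only control. Plates incubated 24 h at 37 °C. Read-out was the inhibition zone in mm, run in triplicate, standard deviation calculated.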

[5] = test system: Candida albicans; assay: Antifungal activity against Candida albicans at 500 ug/ml after 72 hrs by agar diffusion method; format: functional; conditions: read-out: DIZ; method in brief: as §2
[6] = test system: Pseudomonas aeruginosa; assay: Antibacterial activity against Pseudomonas aeruginosa ATCC 27853 assessed as zone of inhibition at 1000 ug/ml after 24 hrs by agar diffusion method; format: functional; conditions: ATCC 27853, 24 h, read-out: IZ; method in brief: as §1
[7] = test system: Salmonella typhimurium; assay: Antibacterial activity against Salmonella Typhimurium assessed as zone of inhibition at 1000 ug/ml after 24 hrs by agar diffusion method; format: functional, Salmonella enterica subsp. enterica serovar Typhimurium; conditions: Salmonella enterica, read-out: IZ; method in brief: as §1
[8] = test system: Pseudomonas aeruginosa; assay: Antibacterial activity against Pseudomonas aeruginosa ATCC 27853 assessed as zone of inhibition at 500 ug/ml after 24 hrs by agar diffusion method; format: functional; conditions: ATCC 27853, 24 h, read-out: IZ; method in brief: as §1
[9] = test system: Trichophyton rubrum; assay: Antifungal activity against Trichophyton rubrum at 1000 ug/ml after 72 hrs by agar diffusion method; format: functional; conditions: read-out: DIZ; method in brief: as §2
[10] = test system: Candida albicans; assay: Antifungal activity against Candida albicans at 1000 ug/ml after 72 hrs by agar diffusion method by agar diffusion method; format: functional; conditions: read-out: DIZ; method in brief: as §2
[11] = test system: Aspergillus niger; assay: Antifungal activity against Aspergillus niger at 500 ug/ml after 72 hrs by agar diffusion method; format: functional; conditions: read-out: DIZ; method in brief: as §2
[12] = test system: Nannizzia gypsea; assay: Antifungal activity against Microsporum gypseum at 1000 ug/ml after 72 hrs by agar diffusion method; format: functional; conditions: read-out: DIZ; method in brief: as §2
[13] = test system: Bacillus subtilis; assay: Antibacterial activity against Bacillus subtilis assessed as zone of inhibition at 500 ug/ml after 24 hrs by agar diffusion method; format: functional; conditions: read-out: IZ; method in brief: as §1
[14] = test system: Clostridium perfringens; assay: Antibacterial activity against Clostridium perfringens assessed as zone of inhibition at 500 ug/ml after 24 hrs by agar diffusion method; format: functional; conditions: read-out: IZ; method in brief: as §3
[15] = test system: Aspergillus flavus; assay: Antifungal activity against Aspergillus flavus at 1000 ug/ml after 72 hrs by agar diffusion method; format: functional; conditions: read-out: DIZ; method in brief: as §2
[16] = test system: Bacillus subtilis; assay: Antibacterial activity against Bacillus subtilis assessed as zone of inhibition at 1000 ug/ml after 24 hrs by agar diffusion method; format: functional; conditions: read-out: IZ; method in brief: as §1
[17] = test system: Nannizzia gypsea; assay: Antifungal activity against Microsporum gypseum at 500 ug/ml after 72 hrs by agar diffusion method; format: functional; conditions: read-out: DIZ; method in brief: as §2
[18] = test system: Salmonella typhimurium; assay: Antibacterial activity against Salmonella Typhimurium assessed as zone of inhibition at 500 ug/ml after 24 hrs by agar diffusion method; format: functional, Salmonella enterica subsp. enterica serovar Typhimurium; conditions: Salmonella enterica, read-out: IZ; method in brief: as §1
[19] = test system: Escherichia coli; assay: Antibacterial activity against Escherichia coli ATCC 25922 assessed as zone of inhibition at 500 ug/ml after 24 hrs by agar diffusion method; format: functional; conditions: ATCC 25922, 24 h, read-out: IZ; method in brief: as §1
[20] = test system: Escherichia coli; assay: Antibacterial activity against Escherichia coli ATCC 25922 assessed as zone of inhibition at 1000 ug/ml after 24 hrs by agar diffusion method; format: functional; conditions: ATCC 25922, 24 h, read-out: IZ; method in brief: as §1
[21] = test system: Aspergillus flavus; assay: Antifungal activity against Aspergillus flavus at 500 ug/ml after 72 hrs by agar diffusion method; format: functional; conditions: read-out: DIZ; method in brief: as §2
[22] = test system: Trichophyton rubrum; assay: Antifungal activity against Trichophyton rubrum at 500 ug/ml after 72 hrs by agar diffusion method; format: functional; conditions: read-out: DIZ; method in brief: as §2
[23] = test system: Mus musculus; assay: Toxicity in Swiss albino mouse assessed as mortality at 1000 to 3000 mg/kg, po administered as single dose measured at 4th to 24th hrs; format: organism-based; parameters: dose 1000-3000 mg/kg, route oral; conditions: in vivo
Method in brief: (§4)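 Single oral dose of 1000 to 3000 mg/kg, given as a fine suspension in double distilled water with Tween 80. Animals housed under a light/dark cycle. Toxic symptoms and behavioural changes were observed continuously at 4, 8, 12 and 24 h, and onset was recorded. Deaths were also recorded.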

[24] = test system: Mus musculus; assay: Toxicity in Swiss albino mouse assessed as behavioral changes at 1000 to 3000 mg/kg, po administered as single dose measured at 4th to 24th hrs; format: organism-based; parameters: dose 1000-3000 mg/kg, route oral; conditions: in vivo; method in brief: as §4

SMILES | zone of inhibition at 500 µg/mL [1] | zone of inhibition at 1000 µg/mL [2] | zone of inhibition at 1000 µg/mL [3] | zone of inhibition at 1000 µg/mL [4] | zone of inhibition at 500 µg/mL [5] | zone of inhibition at 1000 µg/mL [6] | zone of inhibition at 1000 µg/mL [7] | zone of inhibition at 500 µg/mL [8] | zone of inhibition at 1000 µg/mL [9] | zone of inhibition at 1000 µg/mL [10] | zone of inhibition at 500 µg/mL [11] | zone of inhibition at 1000 µg/mL [12] | zone of inhibition at 500 µg/mL [13] | zone of inhibition at 500 µg/mL [14] | zone of inhibition at 1000 µg/mL [15] | zone of inhibition at 1000 µg/mL [16] | zone of inhibition at 500 µg/mL [17] | zone of inhibition at 500 µg/mL [18] | zone of inhibition at 500 µg/mL [19] | zone of inhibition at 1000 µg/mL [20] | other results
CSc1ccc(-c2n[nH]cc2-c2nc(-c3ccc(Br)cc3)c(-c3ccc(Br)cc3)[nH]2)cc1 | 2 mm | 3 mm | 6 mm | 4 mm | 11 mm | 3 mm | 4 mm | 2 mm | 8 mm | 12 mm | 5 mm | 4 mm | 4 mm | 3 mm | 13 mm | 5 mm | 3 mm | 3 mm | 2 mm | 3 mm | zone of inhibition at 500 µg/mL [21]: 12 mm; zone of inhibition at 500 µg/mL [22]: 7 mm
COC(=O)/C=C1/C(=O)NC(=S)N1/N=C/c1c[nH]nc1-c1ccc(C)cc1 | 3 mm | 4 mm | 10 mm | 6 mm | 3 mm | 4 mm | 6 mm | 3 mm | 10 mm | 4 mm | 9 mm | 4 mm | 8 mm | 5 mm | 6 mm | 9 mm | 3 mm | 5 mm | 4 mm | 5 mm | zone of inhibition at 500 µg/mL [21]: 5 mm; zone of inhibition at 500 µg/mL [22]: 9 mm
COC(=O)/C=C1/C(=O)NC(=S)N1/N=C/c1c[nH]nc1-c1ccc(SC)cc1 | 5 mm | 6 mm | 10 mm | 16 mm | 4 mm | 16 mm | 12 mm | 15 mm | 16 mm | 5 mm | 9 mm | 5 mm | 9 mm | 15 mm | 7 mm | 10 mm | 4 mm | 11 mm | 9 mm | 12 mm | Activity [23]: Non-toxic; Activity [24]: Non-toxic; zone of inhibition at 500 µg/mL [21]: 6 mm; zone of inhibition at 500 µg/mL [22]: 15 mm
Clc1ccc(-c2n[nH]cc2-c2nc(-c3ccccc3)c(-c3ccccc3)[nH]2)c(Cl)c1 | 5 mm | 6 mm | 9 mm | 6 mm | 11 mm | 4 mm | 3 mm | 3 mm | 10 mm | 12 mm | 7 mm | 4 mm | 5 mm | 5 mm | 8 mm | 6 mm | 3 mm | 2 mm | 9 mm | 10 mm | zone of inhibition at 500 µg/mL [21]: 7 mm; zone of inhibition at 500 µg/mL [22]: 8 mm
COC(=O)/C=C1/C(=O)NC(=S)N1/N=C/c1c[nH]nc1-c1cc(Cl)sc1Cl | 6 mm | 7 mm | 6 mm | 12 mm | 5 mm | 9 mm | 10 mm | 8 mm | 13 mm | 6 mm | 5 mm | 6 mm | 7 mm | 11 mm | 10 mm | 8 mm | 5 mm | 9 mm | 8 mm | 9 mm | zone of inhibition at 500 µg/mL [21]: 9 mm; zone of inhibition at 500 µg/mL [22]: 12 mm
COC(=O)/C=C1/C(=O)NC(=S)N1/N=C/c1c[nH]nc1-c1ccc(Cl)cc1Cl | 5 mm | 6 mm | 6 mm | 7 mm | 6 mm | 7 mm | 4 mm | 6 mm | 10 mm | 7 mm | 5 mm | 7 mm | 7 mm | 6 mm | 12 mm | 8 mm | 6 mm | 3 mm | 7 mm | 8 mm | zone of inhibition at 500 µg/mL [21]: 11 mm; zone of inhibition at 500 µg/mL [22]: 9 mm
CSc1ccc(-c2n[nH]cc2-c2nc(-c3ccccc3)c(-c3ccccc3)[nH]2)cc1 | 3 mm | 4 mm | 10 mm | 4 mm | 9 mm | 5 mm | 4 mm | 4 mm | 12 mm | 10 mm | 9 mm | 6 mm | 4 mm | 3 mm | 5 mm | 5 mm | 5 mm | 3 mm | 6 mm | 7 mm | zone of inhibition at 500 µg/mL [21]: 4 mm; zone of inhibition at 500 µg/mL [22]: 11 mm
